According to ChEMBL document CHEMBL4406859, “Antitumor and antiviral activities of 4-substituted 1,2,3-triazolyl-2,3-dibenzyl-L-ascorbic acid derivatives” (Eur J Med Chem, 2019):
Calls of active or inactive are those of the source. The calls are words filed in the database; no cut-off is given here.

Experiments:
A549 = assay: Antiproliferative activity against human A549 cells assessed as reduction in cell viability incubated for 72 hrs by MTT assay; type: functional, cell-based; settings: A549, 72 h
Outline: (§1)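 Cells (ATCC) grown in DMEM with 10 FBS, penicillin/streptomycin, 2 mM glutamine, 37 °C, 5 CO2. 5000 cells/well seeded; after 24 h, freshly prepared dilutions at five concentrations (0.01–100 μM) added for 72 h. MTT read-out; absorbance converted to percentage growth by NIH formulas. Two experiments in quadruplicate; IC50 by linear regression.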

CFPAC-1 = assay: Antiproliferative activity against human CFPAC-1 cells assessed as reduction in cell viability incubated for 72 hrs by MTT assay; type: functional, cell-based; settings: Homo sapiens, CFPAC-1, 72 h; read-out: IC50; outline: as §1
HCT-116 = assay: Antiproliferative activity against human HCT116cells assessed as reduction in cell viability incubated for 72 hrs by MTT assay; type: functional, cell-based; settings: HCT-116, 72 h; outline: as §1
HeLa = assay: Antiproliferative activity against human HeLa cells assessed as reduction in cell viability incubated for 72 hrs by MTT assay; type: functional, cell-based; outline: as §1
HepG2 = assay: Antiproliferative activity against human HepG2 cells assessed as reduction in cell viability incubated for 72 hrs by MTT assay; type: functional, cell-based; settings: HepG2, 72 h; outline: as §1
MCF7 = assay: Antiproliferative activity against human MCF7 cells assessed as reduction in cell viability incubated for 72 hrs by MTT assay; type: functional, cell-based; settings: MCF7, 72 h; outline: as §1
SW-620 = assay: Antiproliferative activity against human SW620 cells assessed as reduction in cell viability incubated for 72 hrs by MTT assay; type: functional, cell-based; settings: SW-620, 72 h; outline: as §1
HFF = assay: Cytotoxicity against human HFF cells assessed as reduction in cell viability incubated for 72 hrs by MTT assay; type: cell-based; outline: as §1
Cytomegalovirus [1] = assay: Antiviral activity against Cytomegalovirus AD169 infected in human HELF cells assessed as reduction in virus-induced cytopathogenicity incubated for 7 days by Giemsa staining based microscopic analysis; type: functional, organism-based; settings: Human betaherpesvirus 5, AD169, HELF, 168 h
Outline: (§2)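 Confluent HEL fibroblasts infected with CMV (Davis or AD-169) at 100 PFU/well for 2 h. Residual virus removed, then medium with graded compound concentrations added (duplicate). Incubated 7 days at 37 °C. Cytopathogenicity scored microscopically after ethanol fixation and Giemsa staining. EC50 read from plots of % cytopathogenicity versus concentration.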

Cytomegalovirus [2] = assay: Antiviral activity against Cytomegalovirus Davis infected in human HELF cells assessed as reduction in virus-induced cytopathogenicity incubated for 7 days by Giemsa staining based microscopic analysis; type: functional, organism-based; settings: Human betaherpesvirus 5, Davis, 168 h; outline: as §2
Human alphaherpesvirus 3 [3] = assay: Antiviral activity against thymidine kinase deficient Varicella zoster virus infected in human HELF cells assessed as reduction in virus-induced cytopathogenicity incubated for 7 days by Giemsa staining based microscopic analysis; type: functional, organism-based; settings: Human alphaherpesvirus 3, HELF, 168 h
Human alphaherpesvirus 3 [4] = assay: Antiviral activity against thymidine kinase positive Varicella zoster virus infected in human HELF cells assessed as reduction in virus-induced cytopathogenicity incubated for 7 days by Giemsa staining based microscopic analysis; type: functional, organism-based; settings: Human alphaherpesvirus 3, HELF, 168 h
[5] = Cytotoxicity against human HELF cells assessed as minimum cytotoxic concentration by observing alteration in cell morphology incubated for 3 days by microscopic analysis; type: cell-based; settings: for MCC at 72 h: HELF cells; for MCC: 72 h
Outline: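 Read-out is the minimum cytotoxic concentration (MCC): the lowest compound concentration giving a microscopically detectable change in cell morphology. Measured on confluent human embryonic lung (HEL) fibroblast cultures exposed to a range of compound concentrations.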

[6] = Cytotoxicity against human HELF cells assessed as reduction in cell viability incubated for 3 days by coulter counter method; type: cell-based; settings: 72 h
Outline: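 HEL cells seeded at 5 x 10^3/well and allowed to proliferate 24 h, then exposed to graded compound concentrations for 3 days at 37 °C. Cell number counted with a Coulter counter.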

Influenza A virus [7] = assay: Antiviral activity against Influenza A virus (A/Ned/378/05(H1N1)) infected in dog MDCK cells assessed as reduction in virus-induced cytopathogenicity incubated for 7 days by microscopic analysis; type: functional, organism-based
Influenza A virus H3N2 [8] = assay: Antiviral activity against Influenza A virus (A/HK/7/87(H3N2)) infected in dog MDCK cells assessed as reduction in virus-induced cytopathogenicity incubated for 7 days by microscopic analysis; type: functional, organism-based; settings: A/Hong Kong/7/1987(H3N2)
Influenza B virus [9] = assay: Antiviral activity against Influenza B virus (B/Ned/537/05) infected in dog MDCK cells assessed as reduction in virus-induced cytopathogenicity incubated for 7 days by microscopic analysis; type: functional, organism-based
Influenza A virus [10] = assay: Antiviral activity against Influenza A virus (A/Ned/378/05(H1N1)) infected in dog MDCK cells assessed as reduction in virus-induced cytopathogenicity incubated for 7 days by MTS assay; type: functional, organism-based
Influenza A virus H3N2 [11] = assay: Antiviral activity against Influenza A virus (A/HK/7/87(H3N2)) infected in dog MDCK cells assessed as reduction in virus-induced cytopathogenicity incubated for 7 days by MTS assay; type: functional, organism-based; settings: A/Hong Kong/7/1987(H3N2)
Influenza B virus [12] = assay: Antiviral activity against Influenza B virus (B/Ned/537/05) infected in dog MDCK cells assessed as reduction in virus-induced cytopathogenicity incubated for 7 days by MTS assay; type: functional, organism-based
Human alphaherpesvirus 1 [13] = assay: Antiviral activity against Herpes simplex virus 1 KOS infected in human HELF cells assessed as reduction in virus-induced cytopathogenicity incubated for 7 days by microscopic analysis; type: functional, organism-based; settings: strain KOS
Human alphaherpesvirus 2 = assay: Antiviral activity against Herpes simplex virus 2 G infected in human HELF cells assessed as reduction in virus-induced cytopathogenicity incubated for 7 days by microscopic analysis; type: functional, organism-based; settings: for EC50: Human alphaherpesvirus 2, G, 168 h
Human alphaherpesvirus 1 [14] = assay: Antiviral activity against Herpes simplex virus 1 TK-KOS-ACV infected in human HELF cells assessed as reduction in virus-induced cytopathogenicity incubated for 7 days by microscopic analysis; type: functional, organism-based; settings: for EC50: Human alphaherpesvirus 1, TK-KOS-ACV, 168 h
Human adenovirus 2 = assay: Antiviral activity against Human adenovirus 2 infected in human HELF cells assessed as reduction in virus-induced cytopathogenicity incubated for 7 days by microscopic analysis; type: functional, organism-based
Human coronavirus 229E = assay: Antiviral activity against Human coronavirus 229E infected in human HELF cells assessed as reduction in virus-induced cytopathogenicity incubated for 7 days by microscopic analysis; type: functional, organism-based
Coxsackievirus B4 = assay: Antiviral activity against Human coxsackievirus B4 infected in vero cells assessed as reduction in virus-induced cytopathogenicity incubated for 7 days by microscopic analysis; type: functional, organism-based
Reovirus sp. = assay: Antiviral activity against Reovirus infected in vero cells assessed as reduction in virus-induced cytopathogenicity incubated for 7 days by microscopic analysis; type: functional, organism-based
Sindbis virus = assay: Antiviral activity against Sindbis virus infected in vero cells assessed as reduction in virus-induced cytopathogenicity incubated for 7 days by microscopic analysis; type: functional, organism-based

Compound	IC50 (CFPAC-1) [µM]	IC50 (HCT-116) [µM]	IC50 (HeLa) [µM]	IC50 (HepG2) [µM]	IC50 (MCF7) [µM]	IC50 (SW-620) [µM]	IC50 (HFF) [µM]	EC50 (Cytomegalovirus [1]) [µM]	EC50 (Cytomegalovirus [2]) [µM]	EC50 (Human alphaherpesvirus 3 [3]) [µM]	EC50 (Human alphaherpesvirus 3 [4]) [µM]	MCC at 72 h [5] [µM]	CC50 [6] [µM]	Activity (Influenza A virus [7])	Activity (Influenza A virus H3N2 [8])	Activity (Influenza B virus [9])	Activity (Influenza A virus [10])	Activity (Influenza A virus H3N2 [11])	Activity (Influenza B virus [12])	Activity (Human alphaherpesvirus 1 [13])	other results
O=C1O/C(=C\Cn2cc(-c3ccc(Br)cc3)nn2)C(OCc2ccccc2)=C1OCc1ccccc1	> 100	> 100	24.3	> 100	> 100	> 100	> 100	> 100	8.94	> 100	44.7	> 100	> 100	inactive	inactive	inactive	inactive	inactive	inactive	inactive	IC50 (A549): > 100 µM; Activity (Human alphaherpesvirus 2): inactive; Activity (Human alphaherpesvirus 1 [14]): inactive; Activity (Human adenovirus 2): inactive; Activity (Human coronavirus 229E): inactive; Activity (Coxsackievirus B4): inactive; Activity (Reovirus sp.): inactive; Activity (Sindbis virus): inactive
C[Si](C)(C)c1cn(C[C@H](O)[C@H]2OC(=O)C(OCc3ccccc3)=C2OCc2ccccc2)nn1	52.6	31.8	22.3	24.1	12.1	56	20	> 100	12.1	> 20	> 20	100	22.3	inactive	inactive	inactive	inactive	inactive	inactive	inactive	Activity (Human alphaherpesvirus 2): inactive; Activity (Human alphaherpesvirus 1 [14]): inactive; Activity (Human adenovirus 2): inactive; Activity (Human coronavirus 229E): inactive; Activity (Coxsackievirus B4): inactive; Activity (Reovirus sp.): inactive; Activity (Sindbis virus): inactive
CCCCc1cn(C[C@H](O)[C@H]2OC(=O)C(OCc3ccccc3)=C2OCc2ccccc2)nn1	73.2	10.4	18.1	32.8	7.91	47.5	26.3	> 20	> 4	> 20	7.31	20	–	inactive	inactive	inactive	inactive	inactive	inactive	inactive	IC50 (A549): 28.6 µM; Activity (Human alphaherpesvirus 2): inactive; Activity (Human alphaherpesvirus 1 [14]): inactive; Activity (Human adenovirus 2): inactive; Activity (Human coronavirus 229E): inactive; Activity (Coxsackievirus B4): inactive; Activity (Reovirus sp.): inactive; Activity (Sindbis virus): inactive
Nc1nc(O)c2ncn(COC(CO)CO)c2n1 [GANCICLOVIR]	–	–	–	–	–	–	–	3.15	2.3	–	–	> 350	> 350	–	–	–	–	–	–	–	EC50 (Human alphaherpesvirus 2): 0.3 µM
Nc1nc2c(ncn2COCCO)c(=O)[nH]1 [ACYCLOVIR]	–	–	–	–	–	–	–	–	–	–	–	–	> 440	–	–	–	–	–	–	–	MCC [5]: 250 to 440 µM; EC50 (Human alphaherpesvirus 2): 2 µM; EC50 (Human alphaherpesvirus 1 [14]): 17 µM; EC50 (Human adenovirus 2; Human mastadenovirus C, 168 h): 5.8 µM
Nc1ccn(C[C@@H](CO)OCP(=O)(O)O)c(=O)n1 [CIDOFOVIR]	–	–	–	–	–	–	–	0.43	0.65	–	–	–	214	–	–	–	–	–	–	–	MCC [5]: 250 to 300 µM; EC50 (Human alphaherpesvirus 2): 5.3 µM; EC50 (Human alphaherpesvirus 1 [14]): 4.5 µM
O=C1O[C@H]([C@@H](O)Cn2cc(C3CC3)nn2)C(OCc2ccccc2)=C1OCc1ccccc1	47.7	30.4	26.5	38.1	25.9	54.2	24.3	44.7	> 20	> 100	> 100	100	–	inactive	inactive	inactive	inactive	inactive	inactive	inactive	IC50 (A549): 43.9 µM; Activity (Human alphaherpesvirus 2): inactive; Activity (Human alphaherpesvirus 1 [14]): inactive; Activity (Human adenovirus 2): inactive; Activity (Human coronavirus 229E): inactive; Activity (Coxsackievirus B4): inactive; Activity (Reovirus sp.): inactive; Activity (Sindbis virus): inactive
O=C1O/C(=C\Cn2cc(CCO)nn2)C(OCc2ccccc2)=C1OCc1ccccc1	43.4	27.9	27.9	39	37.2	41.9	25.6	> 100	> 100	78.1	> 100	> 100	–	inactive	inactive	inactive	inactive	inactive	inactive	inactive	IC50 (A549): > 100 µM; Activity (Human alphaherpesvirus 2): inactive; Activity (Human alphaherpesvirus 1 [14]): inactive; Activity (Human adenovirus 2): inactive; Activity (Human coronavirus 229E): inactive; Activity (Coxsackievirus B4): inactive; Activity (Reovirus sp.): inactive; Activity (Sindbis virus): inactive
O=c1[nH]c(=O)n([C@H]2C[C@H](O)[C@@H](CO)O2)cc1/C=C/Br [BRIVUDINE]	–	–	–	–	–	–	–	–	–	0.0066	18.4	–	179	–	–	–	–	–	–	–	MCC [5]: 250 to 300 µM; EC50 (Human alphaherpesvirus 2): > 250 µM
CC(C)(C)c1cn(C[C@H](O)[C@H]2OC(=O)C(OCc3ccccc3)=C2OCc2ccccc2)nn1	54.9	28.3	18.3	29.2	0.73	35.8	13.3	44.7	> 20	> 20	48.9	100	–	inactive	inactive	inactive	inactive	inactive	inactive	inactive	IC50 (A549): 34 µM; Activity (Human alphaherpesvirus 2): inactive; Activity (Human alphaherpesvirus 1 [14]): inactive; Activity (Human adenovirus 2): inactive; Activity (Human coronavirus 229E): inactive; Activity (Coxsackievirus B4): inactive; Activity (Reovirus sp.): inactive; Activity (Sindbis virus): inactive
